From PubChem BioAssay
Runt-CBFb FRET = inhibitors of human RUNX1 Runt domain binding to CBFb. actives 0.46% (n = 220,000). AID 1496. inhibition, % at 20 µM. Cerulean-Runt/Venus-CBFb FRET ratio 530/480, 1 h;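 active = inhibition over about 50% at 20 µM in the single-dose screen, limit read from the data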;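 note: 0% = DMSO wells and 100% = excess unlabeled CBFb competitor control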
Target sequence (Q01196 whole entry, looked up, the tested form may be a part): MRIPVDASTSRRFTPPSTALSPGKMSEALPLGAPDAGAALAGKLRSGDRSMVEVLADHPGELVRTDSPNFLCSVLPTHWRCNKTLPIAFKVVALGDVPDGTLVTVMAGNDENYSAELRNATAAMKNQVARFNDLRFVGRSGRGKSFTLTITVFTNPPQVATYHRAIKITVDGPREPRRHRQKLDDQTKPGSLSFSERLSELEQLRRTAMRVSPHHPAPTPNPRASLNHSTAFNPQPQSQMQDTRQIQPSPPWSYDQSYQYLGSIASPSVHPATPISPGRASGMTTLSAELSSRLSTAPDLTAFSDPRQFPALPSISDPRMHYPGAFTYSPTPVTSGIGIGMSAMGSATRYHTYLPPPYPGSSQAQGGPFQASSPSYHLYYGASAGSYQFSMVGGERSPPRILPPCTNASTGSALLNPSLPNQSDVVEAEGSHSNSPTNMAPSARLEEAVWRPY
Target sequence (Q13951 whole entry, looked up, the tested form may be a part): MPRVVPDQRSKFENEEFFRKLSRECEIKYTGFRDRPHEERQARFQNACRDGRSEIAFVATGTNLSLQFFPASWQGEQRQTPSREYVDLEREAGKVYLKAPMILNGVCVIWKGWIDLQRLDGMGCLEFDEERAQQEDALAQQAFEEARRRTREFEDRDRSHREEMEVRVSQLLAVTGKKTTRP
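Assay system: Cerulean-tagged RUNX1 Runt domain (FRET donor) fusion protein / Amount: 100 nM each of Venus-CBFb and Cerulean-Runt domain / Medium: Tris buffer pH 7.5 with salts and BSA / Also added: Venus-CBFb 100 nM / Schedule: 1 h complex formation plus 1 h compound treatment, room temperature / Signal: FRET fluorescence / Read-out: loss of energy transfer signal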
RanGTP-Imp inh = inhibitors of RanGTP-importin-beta interaction, primary screen, biochemical, FRET, CFP-Ran, YFP-importin-beta, homogeneous | inhibition, % (test concentration not listed) | AID 2216 | actives 1.1% (n = 300,000) | cell-free CFP-Ran/YFP-importin-beta FRET ratio;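 active = more than half of the replicate wells show a fall in the fluorescence ratio signal beyond about 16%, limit read from the data, passing the limit was not always enough; inconclusive = exactly half of the replicate wells pass the set limit; inactive = fewer than half of replicates pass the limit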;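 note: 0% = DMSO wells and 100% = Ran loaded with GDP instead of GTP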
MEX-5 binding = C. elegans MEX-5 TCR-2 RNA binding activity; actives 0.38% (n = 300,000); AID 1832; activity score (negative = inhibition of binding), % at 10 µM; Q9XUB2; MEX-5/FITC-TCR2 RNA binding, fluorescence polarization; hits give low values;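 active = inhibition past about -25% in most replicates, and total fluorescence under double the plate's negative control median, limit read from the data; inconclusive = replicates evenly split on the limit, or fluorescence at least double controls; inactive = too little inhibition in most replicates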;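 note: 0% = DMSO and -100% = 5 µM competing unlabeled TCR2 RNA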
Runt-SMMHC FRET = blocks binding of human RUNX1 Runt domain to CBFb-SMMHC. Cerulean-Runt/Venus-CBFb-SMMHC FRET ratio 530/480, 1 h. AID 1434. actives 0.74% (n = 220,000). inhibition, % at 20 µM;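 active = mean inhibition across duplicate retests at 20 µM reaching about 50%, limit read from the data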;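 note: 0% = DMSO wells and 100% = wells with excess untagged CBFb-SMMHC; inhibitors lower the FRET ratio by blocking Runt binding to CBFb-SMMHC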
EBV gp42 inh = inhibitors of Epstein-Barr virus glycoprotein 42; actives 0.42% (n = 220,000); inhibition, % (tested at 21.74 µM); Fluorescence polarization binding assay, mP read-out; Q1HVG2; in the data active = inhibition above about 50%
LANA-H2B inh = blocks KSHV LANA binding to histone H2A/H2B | actives 0.6% (n = 320,000) | cell-free LANA-H2A/H2B peptide, fluorescence polarization | Q9QR71 | inhibition, % (no concentration beside the values); in the data active = inhibition mostly above about 10%, no sharp cut-off; inactive = mostly below about 6.7%
* marks the source's active call; other numbers are inactive results; ? = inconclusive; . = no result shown; ! = not confirmed by another sample. An excerpt weighted towards active compounds, which were near 2.4% of everything screened.

SMILES	Runt-CBFb FRET	RanGTP-Imp inh	MEX-5 binding	Runt-SMMHC FRET	EBV gp42 inh	LANA-H2B inh
O=C(O)c1cccc2c1C(=O)c1ccccc1C2=O	2.5	1.6	1.1	-4.1	-4.3	-0.5
COc1cccc(CNC(=O)CCS(=O)(=O)c2ccc3c(c2)NC(=O)CS3)c1	.	0.9	-0.2	.	.	5.2
Nc1nonc1C(=O)N/N=C/c1ccc(-c2ccc(Cl)c(C(=O)O)c2)o1	6.0	-0.8	-10.1	0.1	-11.2	-2.7
O=C(NCC(=O)N(c1ccc(F)cc1)C(C(=O)NC1CCCCC1)c1ccncc1)c1ccco1 (configuration not stated)	.	-4.1	1.1	.	.	1.0
Cc1nn(C)c(C(=O)N/N=C/c2ccc(-c3ccccc3)cc2)c1Cl	.	-0.9	0.4	.	.	-3.9
CCCCCNc1nc(NCCCO)c(C#N)c2c1CN(C)CC2	33.9	146.1*	-3.1	79.2*	2.4	0.3
Oc1c(Cl)cc(CN2CCCCC2)c2cccnc12	.	7.9	-1.5	.	.	-4.7
C=CCN1C(=O)S/C(=C\c2ccc(N3CCOCC3)cc2C)C1=O	-2.5	-1.6	-29.1*	-8.3	-40.5	1.5
Cc1ccc(CC2CC(=O)N(C(Cc3ccccc3)C(=O)O)C2=O)cc1 (configuration not stated)	0.3	3.0	0.9	-2.4	4.3	2.1
CCCc1cc(NCCCO)n2c(nc3ccccc32)c1C#N	14.8	30.3*	0.1	37.5	-14.8	-6.0
CCOc1ccc2nc(NCCNC(=O)CC)c(C#N)cc2c1	9.8	1.6	.	95.1*	17.4	4.8
O=C(CSc1nc2cc(Cl)ccc2o1)NC1CC1	.	.	.	.	.	-0.5
Cc1ccccc1OCCC(=O)OCC(=O)Nc1c(C)nn(-c2ccccc2)c1C	.	7.4	2.6	.	.	-9.5
COc1ccc(CN2CCNC(=O)C2CC(=O)NCCSc2nccn2C)c(OC)c1 (configuration not stated)	-0.3	0.2	-2.3	-2.3	-9.9	-2.0
CN1C(C(=O)Nc2ccccn2)=C(O)c2sccc2S1(=O)=O	0.2	?	-5.8	-1.4	-14.1	39.4*!
CN1CCc2c(sc3c2C(=O)NC(c2ccco2)N3)C1 (configuration not stated)	127.3*	113.0*	-5.5	38.3	-23.2	-10.0
COc1ccc(/C=C2\SC(=S)N(C(C)C(=O)NC3C=CS(=O)(=O)C3)C2=O)cc1 (configuration not stated)	.	1.2	1.3	.	.	-3.1
CC(C)(C)[C@H]1C=C(C(N)=O)O[C@@H](OCCCCO)C1	1.8	0.0	3.8	0.8	-25.8	-3.1
C/C(=N\NC(=O)c1c(C)nc2ccccn12)c1ccccc1F	.	-1.0	-2.1	.	.	9.7
C/C(=N/NS(=O)(=O)c1cc(C)ccc1C)c1ccncc1	.	2.8	-0.2	.	.	-1.9
O=C(O)c1cc(-c2ccc(/C=N/Nc3ccc(Cl)cc3)o2)ccc1Cl	16.4	3.2	-8.5	81.5*	3.0	1.3
Cc1ccc(C2C(C(=O)c3cccs3)=C(O)C(=O)N2c2nnc(C)s2)cc1 (configuration not stated)	-5.3	-0.8	-67.0*	-47.7	123.0*	12.9
Cc1cccn2c(=O)c3cc(S(=O)(=O)c4ccc(Br)cc4)c(=N)n(C4CCCC4)c3nc12	.	2.6	-3.0	.	.	5.7
CCOC(=O)C1=C(O)/C(=C/c2cn(CC(=O)N3CCCC3)c3ccccc23)SC1=Nc1ccccc1	20.9	-0.1	-46.5*	82.8*	-7.0	.
COC(=O)/C(C#N)=C/c1c(N2CCN(C)CC2)nc2ccccn2c1=O	.	107.4*	-1.6	.	.	0.9
SMILES	Runt-CBFb FRET	RanGTP-Imp inh	MEX-5 binding	Runt-SMMHC FRET	EBV gp42 inh	LANA-H2B inh
CCc1cc2c(COC(=O)c3cccc(S(C)(=O)=O)c3)cc(=O)oc2cc1O	.	8.5	-4.0	.	.	9.6
CC1(C)CC(NCCN2CCN(C3=CC(=C(C#N)C#N)CC(C)(C)C3)CC2)=CC(=C(C#N)C#N)C1	-11.7	-2.2	1.6	-26.9	-11.0	2.4
N/C(Cc1nc2ccccc2s1)=N\O	4.2	85.4*	-1.0	4.9	-9.2	0.9
CCOC(=O)C1CCCN(CCC(=O)Nc2ccc(Br)c(C)c2)C1 (configuration not stated)	.	-0.6	-1.2	.	.	14.3
CCCn1c(=N)c(S(=O)(=O)c2ccccc2)cc2c(=O)n3cccc(C)c3nc21	.	144.6*	15.8	.	.	0.4
Cc1ccc(-c2ccc(/C=C(\C#N)C(=O)Nc3cc(C)nn3-c3ccccc3)o2)cc1	-238.9	-6.5	?	-181.8	120.1*	23.4*
CCCCNC(=O)c1ccc(SCC(=O)N(CC)CC)c([N+](=O)[O-])c1	0.0	0.0	0.7	-1.8	26.8	78.9*
O=S(=O)(c1ccc2ncn(O)c2c1)N1CCOCC1	-1.9	-4.4	1.1	-0.1	-14.1	4.4
CC(C)CC(=O)N1CCN(S(=O)(=O)c2ccc(C3CCCCC3)cc2)CC1	.	.	.	.	.	-5.1
O=C(Nc1ccc(NC(=O)N2CCN(c3ccccc3O)CC2)cc1)N1CCN(c2ccccc2O)CC1	.	-1.4	-1.8	.	.	-1.6
CCc1ccc(NC2=CC(=O)CC(C)(C)C2)cc1	.	-0.5	1.3	.	.	-4.6
COC/C=C/C1=CC2=CC(=O)C(C)(OC(=O)c3cnc4ccccc4n3)C(=O)C2=CO1 (configuration not stated)	.	-16.2	-41.6*	.	.	-0.7
CCC1=NN(C(=O)c2ccc(Br)cc2)C(O)(c2ccccc2)C1 (configuration not stated)	0.4	0.0	0.8	-5.4	-9.7	-6.8
COc1cc(/C=C2\SC(=Nc3cccnc3)NC2=O)cc(OC)c1OC	-7.0	-1.7	-14.1	-21.4	-35.3	27.1*
COc1ccc(C)cc1NC(=O)C1CC(=O)N(Cc2ccco2)C1 (configuration not stated)	-0.2	-2.6	0.5	3.0	-2.2	13.1*
COC(=O)c1c(C(=O)OC)c(-c2ccc(Br)cc2)n2c1CS(=O)C2 (configuration not stated)	.	2.9	2.4	.	.	3.3
COc1cc(OC)c(C2CC(=O)N3CN(c4ccccc4C)CSC3=C2C#N)cc1OC (configuration not stated)	40.7	-64.3	2.2	66.8*	-31.2	-1.7
Cc1nn(C)c(Cl)c1CN1CCN(C2CCCCC2)C(CCO)C1 (configuration not stated)	117.5*	4.2	1.5	-5.0	-10.9	4.2
CCN1C(=O)N(S(=O)(=O)c2ccc(C)cc2)[C@@H](c2ccccc2)C(C(=O)OC)=C1C	1.4	0.0	0.5	2.5	0.7	-7.0
N#CCc1nc(-c2cc3ccccc3oc2=O)cs1	2.7	176.7*	-2.4	-0.5	-0.2	0.1
CCN1CCN(Cc2c(O)ccc3c2O/C(=C\c2ccc(C)cc2)C3=O)CC1	19.6	21.5*	-28.9*	92.5*	-19.3	6.9
